In ChEMBL document CHEMBL4017500 (J Med Chem, 2017):
Active and inactive are the calls of the source. The calls are words filed in the database; no cut-off is given here.

Columns and labels:
[1] = Selectivity ratio of compound effect for inhibition of bacterial MBP-fused NDM1 expressed in Escherichia coli BL21(DE3) to compound effect for inhibition of human MMP12 (Phe99 to Leu271 residues) expressed in Escherichia coli
Klebsiella pneumoniae [2] = assay: Effect on growth of Klebsiella pneumoniae isolate Pd1.48 at 100 mg/L after 18 to 20 hrs by broth microdilution assay
Procedure, shortened: (§1)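 Mueller-Hinton broth microdilution per CLSI, triplicate. blaNDM-1 clinical isolates grown from OD600 0.1 to 0.224 (~1–2 × 10^8 CFU/mL), diluted 3 μL into 4997 μL MH, and 100 μL added to 100 μL of compound (100 mg/L) alone. Incubated 37 °C for 18–20 h, then scored for growth.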

Bacteria [3] = assay: Binding affinity to bacterial CoCoNDM-1 expressed in Escherichia coli BL21(DE3) assessed as CoCoNDM-1-compound ternary complex formation at 1 equiv by 1H […] spectroscopic method
Escherichia coli [4] = assay: Inhibition of NDM1 in Escherichia coli isolate Ah8.71 assessed as potentiation of imipenem-induced antibacterial activity by measuring imipenem MIC at 100 mg/L after 18 to 20 hrs by broth microdilution assay (reference value: 16 mg/L)
Beta-lactamase VIM-2 = Beta-lactamase VIM-2 (Pseudomonas aeruginosa, UniProt Q9K2N0); assay: Inhibition of Pseudomonas aeruginosa VIM2 expressed in Escherichia coli BL21(DE3) using fluorocillin as substrate preincubated for 10 mins followed by substrate addition measured after 20 mins by HTS assay
[5] = target: Metallo-beta-lactamase type 2 (Klebsiella pneumoniae) (UniProt C7C422); assay: Inhibition of NDM1 in Klebsiella pneumoniae isolate Cm1.63 assessed as potentiation of imipenem-induced antibacterial activity by measuring imipenem MIC at 100 mg/L after 18 to 20 hrs by broth microdilution assay (reference value: 8 mg/L)
Sequence of Metallo-beta-lactamase type 2 (Klebsiella pneumoniae) (C7C422 whole entry): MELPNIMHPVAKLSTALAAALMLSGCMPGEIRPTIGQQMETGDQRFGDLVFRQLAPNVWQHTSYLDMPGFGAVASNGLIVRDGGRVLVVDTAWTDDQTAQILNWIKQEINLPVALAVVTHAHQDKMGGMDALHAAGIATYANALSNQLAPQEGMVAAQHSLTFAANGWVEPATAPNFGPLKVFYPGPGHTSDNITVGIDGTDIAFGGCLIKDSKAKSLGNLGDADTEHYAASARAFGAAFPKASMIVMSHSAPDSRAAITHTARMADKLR

Klebsiella pneumoniae [6] = assay: Effect on growth of Klebsiella pneumoniae isolate Pd1.49 at 100 mg/L after 18 to 20 hrs by broth microdilution assay; procedure, shortened: as §1
[7] = target: Metallo-beta-lactamase type 2 (Klebsiella pneumoniae) (UniProt C7C422); assay: Inhibition of NDM1 in Klebsiella pneumoniae isolate Pd1.50 assessed as potentiation of imipenem-induced antibacterial activity by measuring imipenem MIC at 100 mg/L after 18 to 20 hrs by broth microdilution assay (reference value: 8 mg/L)
Klebsiella pneumoniae [8] = assay: Effect on growth of Klebsiella pneumoniae isolate Cm1.62 at 100 mg/L after 18 to 20 hrs by broth microdilution assay; procedure, shortened: as §1
[9] = target: 72 kDa type IV collagenase (Homo sapiens) (UniProt P08253); assay: Inhibition of human MMP2 (Tyr110 to Asp452 residues) expressed in yeast at 10 uM using Mca-Pro-LeuGly-Leu-Dpa-Ala-Arg-NH2.AcOH as substrate preincubated for 30 mins followed by substrate addition measured after 20 mins by fluorescence assay relative to control
Sequence of 72 kDa type IV collagenase (Homo sapiens) (P08253 110-660 limits assumed): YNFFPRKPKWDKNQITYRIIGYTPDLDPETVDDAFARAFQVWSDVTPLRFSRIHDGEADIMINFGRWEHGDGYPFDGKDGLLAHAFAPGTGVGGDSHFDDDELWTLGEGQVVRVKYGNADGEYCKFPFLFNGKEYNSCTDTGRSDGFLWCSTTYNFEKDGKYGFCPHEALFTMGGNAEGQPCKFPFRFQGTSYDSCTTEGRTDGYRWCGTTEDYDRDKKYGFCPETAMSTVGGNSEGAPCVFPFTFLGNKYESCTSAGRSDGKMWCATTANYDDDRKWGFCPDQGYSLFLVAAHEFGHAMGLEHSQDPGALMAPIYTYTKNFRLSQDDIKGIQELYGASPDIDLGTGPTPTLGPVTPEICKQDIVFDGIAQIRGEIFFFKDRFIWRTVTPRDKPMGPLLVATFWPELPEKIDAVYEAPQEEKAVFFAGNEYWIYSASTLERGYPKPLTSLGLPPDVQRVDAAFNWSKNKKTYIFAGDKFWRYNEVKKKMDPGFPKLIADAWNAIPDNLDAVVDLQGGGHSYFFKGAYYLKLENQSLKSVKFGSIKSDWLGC
Procedure, shortened: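 Human recombinant MMP-2 (1.16 U/well) or MMP-12 (0.007 U/well) in 50 mM HEPES, 10 mM CaCl2, 0.05% Brij-35, pH 7.5. Enzyme and inhibitor pre-incubated 30 min at 37 °C, then OmniMMP fluorogenic substrate (4 μM) added. Fluorescence rise followed 20 min at ex/em 320/400 nm. Activity relative to no-inhibitor wells, with 200 μM NSA as 0%. Run in triplicate.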

Bacteria [10] = assay: Binding affinity to bacterial NDM-1 expressed in Escherichia coli BL21(DE3) assessed as intrinsic tryptophan fluorescence quenching up to 32 uM after 30 mins by luminescence spectrometric method relative to control
Procedure, shortened: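 NDM-1 at 2 μM final in 50 mM HEPES pH 7.5 mixed with compound at 4–32 μM, incubated 30 min. Emission scanned 300–400 nm with excitation at 280 nm. Relative tryptophan fluorescence read at 348 nm, with buffer set to 0% and inhibitor-free NDM-1 to 100%. Control run with 2 μM L-tryptophan in place of enzyme.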

Bacteria [11] = assay: Binding affinity to bacterial NDM-1 expressed in Escherichia coli BL21(DE3) assessed as Zn2+ stripping at 24 uM after 30 mins by equilibrium dialysis method relative to control
Procedure, shortened: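 NDM-1 (8 μM final) in 50 mM HEPES pH 7.5 mixed with compound at 0–128 μM for 30 min. Then dialyzed 4 h against metal-free 50 mM HEPES pH 7.5. Residual Zn(II) measured by ICP-AES at 213.856 nm.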

Escherichia coli [12] = assay: Effect on growth of Escherichia coli isolate Ch8.69 at 100 mg/L after 18 to 20 hrs by broth microdilution assay; procedure, shortened: as §1
[13] = Metal chelating activity assessed as Co2+-compound complex formation at 1 equiv by 1H NMR spectroscopic method; assay type: functional
Procedure, shortened: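 Apo-NDM-1 concentrated to ~1 mM and given 2 equivalents of CoCl2, in 50 mM HEPES, 150 mM NaCl, 10% D2O, pH 6.8. Compounds, from DMSO stocks of 50–100 mM, titrated in. 1H NMR spectra recorded at 292 K at 300.16 MHz.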

Escherichia coli [14] = assay: Inhibition of NDM1 in Escherichia coli isolate Ah8.75 assessed as potentiation of imipenem-induced antibacterial activity by measuring imipenem MIC at 100 mg/L after 18 to 20 hrs by broth microdilution assay (reference value: 16 mg/L)
Escherichia coli [15] = assay: Inhibition of NDM1 in Escherichia coli isolate Ah8.73 assessed as potentiation of imipenem-induced antibacterial activity by measuring imipenem MIC at 100 mg/L after 18 to 20 hrs by broth microdilution assay (reference value: 16 mg/L)
Escherichia coli [16] = assay: Effect on growth of Escherichia coli isolate Ch8.70 at 100 mg/L after 18 to 20 hrs by broth microdilution assay; procedure, shortened: as §1
Escherichia coli [17] = assay: Effect on growth of Escherichia coli isolate Ch8.68 at 100 mg/L after 18 to 20 hrs by broth microdilution assay; procedure, shortened: as §1
Klebsiella pneumoniae [18] = assay: Effect on growth of Klebsiella pneumoniae isolate Cm1.63 at 100 mg/L after 18 to 20 hrs by broth microdilution assay; procedure, shortened: as §1
[19] = target: Metallo-beta-lactamase type 2 (Klebsiella pneumoniae) (UniProt C7C422); assay: Inhibition of NDM1 in Klebsiella pneumoniae isolate Pd1.53 assessed as potentiation of imipenem-induced antibacterial activity by measuring imipenem MIC at 100 mg/L after 18 to 20 hrs by broth microdilution assay (reference value: 8 mg/L)
Bacteria [20] = assay: Binding affinity to bacterial CoCoNDM-1 expressed in Escherichia coli BL21(DE3) assessed as metal stripping at 2 equiv by 1H NMR spectroscopic method
Procedure, shortened: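 Apo-NDM-1 concentrated to ~1 mM and loaded with 2 equiv CoCl2. Samples in 50 mM HEPES, 150 mM NaCl, 10% D2O, pH 6.8. Compounds from 50–100 mM DMSO stocks titrated in ~5 μL aliquots. 1H spectra recorded at 292 K, 300.16 MHz.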

Escherichia coli [21] = assay: Effect on growth of Escherichia coli isolate Ah8.71 at 100 mg/L after 18 to 20 hrs by broth microdilution assay; procedure, shortened: as §1

**Q.** Which Selectivity ratio [1] does the source give for `Nc1cccc(-c2cc(C(=O)O)nc(C(=O)O)c2)c1` here?
**A.** The Selectivity ratio was 100 to 1000.

**Q.** And the Activity (Klebsiella pneumoniae [2])?
**A.** The Activity was “Non-Toxic”.

**Q.** What about the Activity (Bacteria [3]) of the same compound?
**A.** Its Activity is “Active”.

**Q.** What about the MIC (Escherichia coli [4]) of the same compound?
**A.** Its MIC is 1 µg/mL.

**Q.** What about the IC50 (Beta-lactamase VIM-2) of the same compound?
**A.** The IC50 was 210 nM.

**Q.** What about the MIC [5] of the same compound?
**A.** The MIC was 1 µg/mL.

**Q.** And the Activity (Klebsiella pneumoniae [6])?
**A.** Its Activity is “Non-Toxic”.

**Q.** And the MIC [7]?
**A.** Its MIC is 0.5 µg/mL.

**Q.** What about the Activity (Klebsiella pneumoniae [8]) of the same compound?
**A.** Its Activity is “Non-Toxic”.

**Q.** And the inhibition [9]?
**A.** Its inhibition is less than 6%.

**Q.** What about the Activity (Bacteria [10]) of the same compound?
**A.** Its Activity is 50 to 60%.

**Q.** What about the Activity (Bacteria [11]) of the same compound?
**A.** Its Activity is 10 to 20%.

**Q.** What about the Activity (Escherichia coli [12]) of the same compound?
**A.** Its Activity is “Non-Toxic”.

**Q.** And the Activity [13]?
**A.** The Activity was “Active”.

**Q.** What about the MIC (Escherichia coli [14]) of the same compound?
**A.** Its MIC is 0.5 µg/mL.

**Q.** And the MIC (Escherichia coli [15])?
**A.** Its MIC is 0.5 µg/mL.

**Q.** And the Activity (Escherichia coli [16])?
**A.** Its Activity is “Non-Toxic”.

**Q.** And the Activity (Escherichia coli [17])?
**A.** Its Activity is “Non-Toxic”.

**Q.** And the Activity (Klebsiella pneumoniae [18])?
**A.** Its Activity is “Non-Toxic”.

**Q.** And the MIC [19]?
**A.** The MIC was 0.5 µg/mL.

**Q.** What about the Activity (Bacteria [20]) of the same compound?
**A.** Its Activity is “Active”.

**Q.** What about the Activity (Escherichia coli [21]) of the same compound?
**A.** Its Activity is “Non-Toxic”.
